Compound activity deposited in PubChem BioAssay by several laboratories.
Beta cell apopt – inhibitors of cytokine-induced beta cell apoptosis, primary screen, luminescence. 300,000 tested, 0.8% active. protection from apoptosis, % (concentration not given with the values). INS-1E cytokine-induced death, ATP luminescence, 48 h; percent of positive-control rescue, neutral wells zero;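 active = Every replicate reaches about 75%, or at least half do and their mean reaches it too, limit read from the data; inconclusive = At least half of replicates reach the limit but their mean does not; inactive = Under half of replicates reach the limit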;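 also: higher means more ATP so stronger rescue from cytokine killing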
T cruzi inh – inhibitors of intracellular T. cruzi growth, primary screen, luminescence, NIH3T3 host cells. T. cruzi beta-gal in NIH3T3, 90 h. inhibition, % (no concentration beside the values). 300,000 tested, 1.4% active. AID 1885, 2009;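 active = mean inhibition across valid replicates above about 55%, limit read from the data; inconclusive = mean below that limit but half or more replicates reach it; inactive = mean below it, under half of replicates reach it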;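 also: signal also drops with host cell toxicity which is not excluded here; higher percent means less beta-gal luminescence so fewer parasites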
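assay system = mouse NIH/3T3 fibroblasts infected with β-gal-expressing T. cruzi Tulahuen C4 | input = 5,000 NIH/3T3 host cells per well | buffer or medium = DMEM plus 2% FBS | timing = 3 h host attachment, then at least 90 h co-culture | measured by = GalScreen luminescence, 60 min | evaluation = luminescence reflecting intracellular parasite burden, expressed as percent inhibition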
CSC inhib – cancer stem cell viability inhibitors, primary screen, luminescence; inhibition, % at 7.5 µM; cancer stem cell-like cells viability; 300,000 tested, 1.1% active; in the data active = inhibition above about 75%; inconclusive = no clear call, values can overlap the other calls; tested in HMLE shEcad cells
Mdm2 MdmX PPI – inhibitors of human Mdm2-MdmX association, primary screen, cell-based, luminescence, split luciferase, SaOS-2, uHTS; Protein Mdm4 (Homo sapiens) + E3 ubiquitin-protein ligase Mdm2 (Homo sapiens), …; SaOS-2 split-luciferase Mdm2/MdmX complementation; inhibition, % at 8 µM; 330,000 tested, 3% active;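 active = inhibition of at least 50% at 8 µM in the primary screen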
Target sequence (O15151 whole entry, looked up): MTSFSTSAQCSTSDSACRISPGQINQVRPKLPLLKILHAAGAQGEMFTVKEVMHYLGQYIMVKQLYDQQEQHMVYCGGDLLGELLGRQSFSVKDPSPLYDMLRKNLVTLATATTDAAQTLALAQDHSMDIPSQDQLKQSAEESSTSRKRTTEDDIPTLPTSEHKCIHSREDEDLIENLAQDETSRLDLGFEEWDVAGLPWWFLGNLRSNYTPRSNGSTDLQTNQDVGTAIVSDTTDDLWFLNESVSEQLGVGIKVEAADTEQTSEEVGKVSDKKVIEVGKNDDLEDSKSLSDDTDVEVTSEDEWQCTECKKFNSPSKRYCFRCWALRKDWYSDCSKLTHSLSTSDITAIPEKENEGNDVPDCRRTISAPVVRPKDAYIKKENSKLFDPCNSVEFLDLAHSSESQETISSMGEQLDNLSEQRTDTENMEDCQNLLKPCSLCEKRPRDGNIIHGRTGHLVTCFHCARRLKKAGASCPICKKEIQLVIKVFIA
Target sequence (Q00987 whole entry, looked up): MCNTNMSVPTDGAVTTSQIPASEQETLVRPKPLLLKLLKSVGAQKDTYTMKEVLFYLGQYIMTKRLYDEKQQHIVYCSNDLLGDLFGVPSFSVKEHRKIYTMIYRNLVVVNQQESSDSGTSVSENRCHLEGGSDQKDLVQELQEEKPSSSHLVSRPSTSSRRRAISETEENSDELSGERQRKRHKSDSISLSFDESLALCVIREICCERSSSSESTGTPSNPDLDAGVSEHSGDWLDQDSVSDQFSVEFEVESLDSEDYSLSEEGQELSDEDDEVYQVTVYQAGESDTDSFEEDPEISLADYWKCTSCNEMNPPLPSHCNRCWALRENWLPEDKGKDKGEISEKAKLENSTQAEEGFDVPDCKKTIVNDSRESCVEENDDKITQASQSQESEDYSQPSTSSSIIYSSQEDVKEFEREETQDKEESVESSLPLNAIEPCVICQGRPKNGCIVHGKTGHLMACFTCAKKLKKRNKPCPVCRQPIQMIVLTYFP
SKKanGAS inh – S. pyogenes SKKanGAS growth inhibitors in kanamycin, primary screen, streptokinase expression inhibitor project, SKKanGAS strain, BacTiter-Glo luminescence; 6 h; inhibition, % at 7.5 µM; 300,000 tested, 1.3% active;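 active = mean replicate score, as percent of positive control median, at least 50; inconclusive = mean below 50 but one replicate at or above 50; inactive = mean and every replicate below 50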;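 also: strain carries kanamycin resistance gene driven by streptokinase promoter and grows in 40 µg/ml kanamycin; loss of luminescence reflects streptokinase promoter inhibition or plain growth inhibition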
Calb FLC – C. albicans growth inhibition with fluconazole, primary screen, CaCi-2 strain, Alamar Blue fluorescence; C. albicans CaCi-2 (fluconazole-resistant clinical isolate) + fluconazole, 48 h; growth inhibition, % (concentration not given with the values); 300,000 tested, 0.57% active; AID 1979, 2009;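 active = growth inhibition above about 58% in most replicates, limit read from the data, passing the limit was not always enough; inconclusive = exactly half the replicates above a set limit; inactive = most replicates below a set limit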;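 also: all wells also contain fluconazole at 8 µg/ml as a sub-toxic cotreatment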
Mdm2 MdmX conf – Mdm2-MdmX complex disruptors, retested hits, confirmation, luminescence, single concentration; shares compounds with Mdm2 MdmX PPI; Mdm2-MdmX binding, luminescent assay; inhibition, % at 8 µM; 10,000 tested, 55% active; AID 489028, 2010; in the data active = inhibition above about 40%
FLuc counter – full-length luciferase signal inhibition, confirmation, counter-screen for Mdm2/MdmX interaction inhibitor project, cell-based, single concentration, SaOS-2; inhibition, % at 8 µM; AID 504607, 2011; SaOS-2 full-length luciferase counterscreen, luminescence; shares compounds with Mdm2 MdmX PPI; 6,200 tested, 77% active;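 active = mean inhibition at 8 µM reaching about 37%, which flags the compound as non-specific, limit read from the data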;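 also: p53-null SaOS-2 cells with luciferase driven by a doxycycline-inducible promoter; compound on cells about two nights before reading with doxycycline added after day one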
A number is an active result; . = inactive; ? = inconclusive; / = not tested or not shown. Rows were chosen to be rich in hits. Some 5.7% of all compounds tested hit in one or more screens of this group.

SMILES	Beta cell apopt	T cruzi inh	CSC inhib	Mdm2 MdmX PPI	SKKanGAS inh	Calb FLC	Mdm2 MdmX conf	FLuc counter
CCOC(=O)C1CCN(S(=O)(=O)c2cc3c4c(c2)C(C)C(=O)N4CCC3)CC1 (stereo not given)	.	.	.	.	.	.	/	/
CCCCCCCCC(=O)N/N=C/c1ccccn1	.	.	.	.	.	.	/	/
CC(=O)Nc1ccc(S(=O)(=O)NC2=NCN(c3ccc([N+](=O)[O-])cc3)CN2)cc1	.	.	.	63	.	.	.	/
Cc1ccc(Cn2c(-c3nonc3N)nc3ccccc32)cc1	.	.	.	.	.	.	/	/
C=CCNC(=O)c1ccc(-c2nc(-c3ccc(Cl)c(Cl)c3)cs2)cc1	.	.	.	52.4	.	.	.	/
Cc1ccc(-c2nc(CC(=O)Nc3cccc(S(=O)(=O)NC4=NCCC4)c3)cs2)cc1	.	/	.	.	/	/	/	/
COC(=O)c1ccc(/C=C/C(=O)OCC(=O)Nc2cc(C)on2)cc1	.	/	.	.	/	/	/	/
Cc1ccc(OCC(O)Cn2c(=N)n(CCN3CCCCC3)c3ccccc32)cc1 (stereo not given)	.	73	.	69	.	.	58	47
CCCN(CC(=O)Nc1ccccc1C)C(=O)C1CCN(C(=O)Nc2ccccc2)CC1	.	.	.	.	.	.	/	/
Cc1cccc(NC(=O)c2nc[nH]c2C(=O)NCc2ccccc2)c1	.	/	.	.	/	/	/	/
O=C(C1=C[C@H](C2CCCCC2)C[C@H](OCc2ccc(CO)cc2)O1)N1CCN(Cc2ccc3c(c2)OCO3)CC1	/	56.5	.	52.0	.	.	.	/
CCN1CCN(CCCNC(=O)c2ccc3c(c2)NC(=O)c2ccccc2S3)CC1	.	.	.	.	.	.	/	/
O=C(O)CCCCCN1C(=O)/C(=C\c2cn(-c3ccccc3)nc2-c2cccs2)SC1=S	.	.	103.2	51.2	90.7	.	.	/
COc1ccccc1NS(=O)(=O)c1cc(C(=O)NCC(c2ccc(F)cc2)N2CCOCC2)ccc1C (stereo not given)	.	.	/	.	.	.	/	/
COc1ccccc1CCNC(=O)C1CCN(c2nnc(C)c3c(C)n(-c4ccc(C)cc4)nc23)CC1	.	.	.	88.7	.	.	.	78.7
COc1ccccc1OC(C)C(=O)Nc1ccccc1C(=O)NCc1cccnc1 (stereo not given)	.	.	/	.	.	.	/	/
Fc1ccc(C2c3cccn3CCN2C(=S)Nc2cccc(Br)c2)cc1 (stereo not given)	.	.	.	.	.	.	/	/
Cc1nnc(N2CCC(C(=O)N3CCCCCC3)CC2)c2nn(-c3ccc(Cl)cc3)c(C)c12	.	.	.	59.7	.	.	.	83.0
CCc1ncc(CN2CCC(C(=O)Nc3ccc(-n4nc(C)cc4C)cc3)CC2)cn1	.	.	.	.	.	.	/	/
COc1ccc(Cn2c(CCC(=O)Nc3ccccc3)nc3cccnc32)cc1	.	.	.	77	.	.	.	/
Cc1cc(NCCCn2ccnc2)n2ncc(-c3ccccc3)c2n1	.	/	.	74	/	/	70	134
COc1ccc(-c2csc(N(CCCN(C)C)C(=O)c3ccc(C(C)(C)C)cc3)n2)cc1	.	.	.	54	.	.	.	/
O=C(CCl)Nc1ccc(Oc2cnc3ccccc3n2)cc1	.	.	.	67	.	.	49	.
Cc1ccc(N(CN2C(=O)C3C4CCC(C4)C3C2=O)C(=O)c2ccco2)cc1 (stereo not given)	.	.	.	.	.	.	/	/
Fc1ccccc1C1c2[nH]c3ccccc3c2CCN1CCCn1cccn1 (stereo not given)	.	.	.	59	.	.	.	/
SMILES	Beta cell apopt	T cruzi inh	CSC inhib	Mdm2 MdmX PPI	SKKanGAS inh	Calb FLC	Mdm2 MdmX conf	FLuc counter
CC(C)C[C@@]12C(=O)N(c3cccc(Cl)c3)C(=O)N1[C@H](c1ccc(Br)cc1)[C@@H]1C(=O)N(C(C)(C)C)C(=O)[C@@H]12	.	/	.	50.4	/	/	46.4	68.7
Cc1c(S(=O)(=O)NC2CCCCC2)c(=O)n(C)c(=O)n1C	/	.	.	.	.	.	/	/
CC(C)N1C(=O)S/C(=C/c2ccc3c(c2)n(C)c(=O)n3C)C1=O	.	.	.	.	.	.	/	/
COc1cc2c(cc1OC)CN(C(=O)CCNS(=O)(=O)c1ccccc1F)CC2	.	.	/	.	.	.	/	/
Cn1nc([N+](=O)[O-])nc1Sc1nnc(-c2ccccc2)o1	.	69	.	100	.	.	76	52
Cc1sc(NC(=O)Cc2ccc3c(c2)OCO3)nc1-c1ccc2c(c1)CCN2C(=O)c1ccccc1F	.	56	.	54	.	.	.	/
O=C(CCN1C(=O)/C(=C/c2cccs2)SC1=S)N1CCCCC1	.	.	.	68	.	.	52	45
CCN(Cc1ccccc1)C(c1ccncc1)c1nnnn1C(C)(C)C (stereo not given)	/	.	/	.	.	.	/	/
Cc1cccc(NS(=O)(=O)c2cccc(C(=O)NCC(c3ccco3)N(C)C)c2)c1 (stereo not given)	.	.	.	.	.	.	/	/
COc1ccc(NC(=O)CSc2nc3ccccc3c3nc4ccccc4n23)cc1	.	/	.	/	/	/	/	/
O=C1[C@@H](Oc2ccccc2)[C@@H](c2cnc3ccccc3c2)N1c1ccccc1	/	/	/	52.8	/	/	54.1	56.4
O=C1CC(c2ccccc2)Sc2nc3ccccc3n21 (stereo not given)	.	.	.	.	.	.	/	/
C=C1CCC[C@]2(C)C[C@H]3OC(=O)C(CNC(C)(CO)CO)[C@H]3CC12 (stereo not given in full)	.	.	.	63	.	.	.	55
CC(Sc1ccc(Cl)cc1)C(=O)Nc1ccc2c(c1)OCO2 (stereo not given)	.	.	.	.	.	.	/	/
COc1ccc(OCCn2c(NC(=O)c3ccco3)nc3ccccc32)cc1	.	.	.	57	62	.	.	/
CSc1ccc(/C=C(\C#N)C(=O)NC2CCCCC2C)cc1 (stereo not given)	.	.	.	.	.	.	/	/
COc1ccc(-c2csc(/C(C#N)=C\c3ccc(O)c([N+](=O)[O-])c3)n2)cc1OC	.	.	.	53	95	.	47	62
Cc1cc2nc(CCN3CCOCC3)n(S(=O)(=O)c3ccc(C(C)(C)C)cc3)c2cc1C	.	.	.	52.1	.	.	.	/
NC(=O)[C@H]1CC2(CC(c3cccc(NC(=O)CC(c4ccccc4)c4ccccc4)c3)=NO2)CN1C(=O)CC(c1ccccc1)c1ccccc1 (stereo not given in full)	.	.	.	68	.	.	52	57
COc1cc(NC(=O)CC(C)S(=O)(=O)c2ccc3c(c2)NC(=O)CO3)cc(OC)c1OC (stereo not given)	.	.	.	.	.	.	/	/
COC(CN(C)S(=O)(=O)c1cc2c3c(c1)CCN3C(=O)CC2)OC	.	.	.	.	.	.	/	/
